An excerpt weighted towards active compounds, which were near 2.3% of everything screened.
TAAR1 ag: human TAAR1 agonism | CHO RD-HGA16 TAAR1, Fluo-8 calcium fluorescence; vehicle wells 0%, saturating PEA agonist 100% | activation, % at 3 µM | hit rate 0.99% among 360,000;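 active = activation above the mean activation of all test compounds in the run plus 3 SD, cut at about 38% in these data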
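Repeats: no replicates (n 1) | Material: CHO-derived RD-HGA16 cells with stable Gα16 and human TAAR1 | Technique: Kinetic Fluo-8 calcium fluorescence | Schedule: 17-24 h seeding, 75 min 37 °C dye, 30 min RT | Evaluation: % activation from peak over basal fluorescence ratio, DMSO-to-PEA scaled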
V1R ag counter: V1a receptor agonism, counter-screen for OXTR agonists | P37288 | CHO-V1R cells, Fluo-8 calcium fluorescence, agonist mode; 0% DMSO, 100% 3 nM vasopressin | activation, % at 3 µM | hit rate 0.25% among 320,000 | AID 2797;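 active = activation above the mean activation of all tested compounds plus 3 SD, per screening run, cut at about 20% in these data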;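 also: signal is peak over basal fluorescence ratio across a 100 second FLIPR read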
OXTR potentiate: potentiators of human oxytocin receptor. P30559. CHO-OTR cells, Fluo-8 calcium fluorescence, potentiator mode; 0% = oxytocin EC15, 100% = EC100. activation, % at 3 µM. hit rate 0.061% among 320,000;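 active = activation above that plate's cutoff, the mean activation of tested compounds plus 3 SD, cut at about 6.6% in these data, passing the limit was not always enough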;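 also: 100% uses oxytocin at 75 nM as the full agonist control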
Target sequence (P30559 whole entry, looked up): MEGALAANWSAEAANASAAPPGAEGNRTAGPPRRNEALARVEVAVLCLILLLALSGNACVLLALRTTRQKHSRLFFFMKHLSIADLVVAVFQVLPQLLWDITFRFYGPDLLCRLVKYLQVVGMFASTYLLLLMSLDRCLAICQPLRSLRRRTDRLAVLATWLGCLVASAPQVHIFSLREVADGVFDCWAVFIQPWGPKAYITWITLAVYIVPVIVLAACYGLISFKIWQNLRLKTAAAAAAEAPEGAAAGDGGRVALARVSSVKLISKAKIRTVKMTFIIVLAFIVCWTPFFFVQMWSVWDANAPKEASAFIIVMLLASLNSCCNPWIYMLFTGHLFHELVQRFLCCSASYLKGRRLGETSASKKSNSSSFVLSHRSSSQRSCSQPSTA
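test system = CHO-OTR cells, human receptor | compound = single-point 3.0 µM | schedule = 6 min compound pre-incubation at room temperature, 100 s kinetic read | signal = Fluo-8 no-wash calcium dye fluorescence, excitation 470-495 nm, emission 515-575 nm | repeats = single well per compound, singlicate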
TAAR1 antag: antagonists of human TAAR1; CHO RD-HGA16 TAAR1, Fluo-8 calcium fluorescence, antagonist; inhibition, % at 3 µM; hit rate 1.5% among 360,000; AID 624466;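 active = inhibition above a per-plate cutoff, the mean inhibition of test compounds on that plate plus 3 SD, cut at about 49% in these data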;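 also: 0% = DMSO plus EC80 beta-PEA response and 100% = DMSO alone without agonist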
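Test system: RD-HGA16 CHO cells with stable hTAAR1 and Gα16 / Probe or stimulus: EC80 β-phenethylamine stimulus / Times: seeding 17-24 h prior, 75-min 37 °C, 30-min RT dye loading / Detection: Fluo-8 calcium-sensitive fluorescence / Read-out basis: % inhibition scaled between DMSO and EC80 PEA controls / Repeats: singlicate, one well per test compound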
OXTR agonist: activates the human oxytocin receptor. P30559. CHO-OTR cells, Fluo-8 calcium fluorescence; normalized: DMSO 0%, oxytocin 100%. activation, % at 3 µM. hit rate 0.32% among 320,000. AID 2435;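 active = activation above the mean of all tested compounds plus 3 SD, cutoff set per screening run, cut at about 20% in these data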;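 also: peak over basal fluorescence ratio from a 100 s FLIPR kinetic read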
nonsel antag count: nonselective antagonist in TAAR1 antagonist counter-screen; shares compounds with TAAR1 antag; counterscreen cell line, calcium fluorescence, antagonist mode; inhibition, % at 3 µM; hit rate 77% among 2,400; AID 651780; in the data active = inhibition above about 22%;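 also: CHO-Ga16 host cells stimulated with ATP at an EC80 level; 0% = agonist EC80 plus vehicle and 100% = vehicle without agonist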
TAAR1 ant conf: human TAAR1 antagonism, confirmed | shares compounds with TAAR1 antag | TAAR1-expressing cells, fluorescence antagonist read-out | inhibition, % at 3 µM | hit rate 40% among 2,400 | AID 651785; in the data active = inhibition above about 49%;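 also: CHO-Ga16 host cells challenged with agonist PEA near its EC80; 0% = agonist at EC80 plus vehicle and 100% = vehicle with no agonist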
Ga16 nonsel ag: nonselective Ga16 agonist in TAAR1 antagonist counter-screen; shares compounds with TAAR1 antag; Ga16-expressing cells, calcium fluorescence, agonist counterscreen; activation, % at 3 µM; hit rate 18% among 2,400; AID 651953; in the data active = activation above about 12%;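 also: 0% = vehicle wells and 100% = saturating stimulus response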
TAAR1 ag count: counter-screen for human TAAR1 antagonists: TAAR1 agonists; hit rate 2% among 2,400; hTAAR1 cell line, fluorescence activation, agonist mode; shares compounds with TAAR1 antag; activation, % at 3 µM; in the data active = activation above about 37%;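 also: CHO cells stably expressing TAAR1 with calcium dye readout; 0% = DMSO vehicle and 100% = full agonist response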
* hit, by the source's call.

How did NC(=O)c1nsc(C(=O)N(c2ccccc2)C(C(=O)NCc2ccc(F)cc2)c2ccco2)c1N (configuration not stated) do in these assays?
TAAR1 ag: 17; V1R ag counter: 6; OXTR potentiate: -13; TAAR1 antag: 68*; OXTR agonist: 4; nonsel antag count: 21*; TAAR1 ant conf: 53*; Ga16 nonsel ag: 9; TAAR1 ag count: 40*

What do the screens show for `CSCC[C@H](NC(=O)[C@H](Cc1ccccc1)n1c(=O)[nH]c2ccccc2c1=O)C(=O)NCC1CCC(C(=O)O)CC1` (some centres not stated)?
TAAR1 ag: 0; V1R ag counter: 1; OXTR potentiate: -1; TAAR1 antag: 11; OXTR agonist: 0

How did CCNC(=O)COc1ccc(F)cc1C(=O)c1cnn(-c2ccccc2)c1 do in these assays?
TAAR1 ag: 0; V1R ag counter: 3; OXTR potentiate: -9; TAAR1 antag: 3; OXTR agonist: 1

What do the screens show for `Cc1nc2sc(C(c3ccco3)N3CCN(c4ccccc4F)CC3)c(O)n2n1` (configuration not stated)?
TAAR1 ag: 20; V1R ag counter: 1; OXTR potentiate: -5; TAAR1 antag: -2; OXTR agonist: 1

Results for O=C(Nc1ccccc1C(=O)Nc1ccccc1C(=O)NCc1ccco1)c1ccco1 ?
TAAR1 ag: 9; V1R ag counter: 2; OXTR potentiate: -4; TAAR1 antag: 69*; OXTR agonist: 0; nonsel antag count: 25*; TAAR1 ant conf: 49*; Ga16 nonsel ag: 10; TAAR1 ag count: 8

How did COc1ccccc1N(C)S(=O)(=O)c1ccc(C(=O)Nc2cccc(Br)c2)cc1 do in these assays?
TAAR1 ag: 6; V1R ag counter: 4; OXTR potentiate: -9; TAAR1 antag: 70*; OXTR agonist: 3; nonsel antag count: 36*; TAAR1 ant conf: 38; Ga16 nonsel ag: 7; TAAR1 ag count: 2

What do the screens show for `Cc1ccc(-c2cc(C(=O)N(C)CC(=O)Nc3ccccc3Br)c3ccccc3n2)o1`?
TAAR1 ag: 14; V1R ag counter: -2; OXTR potentiate: -9; TAAR1 antag: 66*; OXTR agonist: -1; nonsel antag count: 34*; TAAR1 ant conf: 50*; Ga16 nonsel ag: 12*; TAAR1 ag count: 13

What do the screens show for `N#Cc1[nH]nc2nc[nH]c(=O)c12`?
TAAR1 ag: 1; TAAR1 antag: 1

Results for COc1ccc(Nc2nc(C(=O)N3CCc4ccccc4C3)cs2)cc1 ?
TAAR1 ag: 23; V1R ag counter: -1; OXTR potentiate: -12; TAAR1 antag: 16; OXTR agonist: -2

What do the screens show for `COc1ccc(/C=N/Nc2ccc([N+](=O)[O-])cc2)cc1Cn1cc([N+](=O)[O-])cn1`?
TAAR1 ag: 10; V1R ag counter: 0; OXTR potentiate: -13; TAAR1 antag: 55*; OXTR agonist: 0; nonsel antag count: 26*; TAAR1 ant conf: 28; Ga16 nonsel ag: 6; TAAR1 ag count: 4

How did Cc1c(Cl)cnc(NC(=O)COC(=O)c2ccncc2)c1Cl do in these assays?
TAAR1 ag: -3; V1R ag counter: 1; OXTR potentiate: -2; TAAR1 antag: 101*; OXTR agonist: 1; nonsel antag count: 2; TAAR1 ant conf: -1; Ga16 nonsel ag: 0; TAAR1 ag count: -1

Results for O=C(Nc1ccc(-c2csc(Nc3ccccc3)n2)cc1)c1ccccc1 ?
TAAR1 ag: 6; V1R ag counter: 0; OXTR potentiate: -7; TAAR1 antag: 74*; OXTR agonist: 0; nonsel antag count: 26*; TAAR1 ant conf: 53*; Ga16 nonsel ag: 5; TAAR1 ag count: 6

What do the screens show for `Cc1ccc(-n2nnnc2SCC(=O)N2CCCCC2)cc1`?
TAAR1 ag: 11; V1R ag counter: -1; OXTR potentiate: -1; TAAR1 antag: 6; OXTR agonist: 0

Bioassay records: PubChem, The Scripps Research Institute Molecular Screening Center
